From ChEMBL document CHEMBL4184143 (J Med Chem, 2017)

Key:
[1] = AUC (0 to t) in SCID mouse at 5 mg/kg, iv by LC/MS method; format: ADME, organism-based; settings: in vivo
In short: (§1)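 Mouse plasma samples were stored at −80 °C. Drug levels were quantified by a validated LC–MS/MS method, and pharmacokinetic parameters were calculated by noncompartmental analysis.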

[2] = AUC (0 to t) in SCID mouse at 25 mg/kg, po by LC/MS method; format: ADME, organism-based; settings: in vivo; in short: as §1
Peregrin = Peregrin (Homo sapiens, UniProt P55201); assay: Binding affinity to human partial length BRPF1 (E627 to G740 residues) expressed in bacterial expression system by BROMOscan assay
[3] = Half life in human liver microsomes at 1 uM by LC/MS method; format: ADME, microsome
[4] = target: T1, Bromodomain-containing protein 4 (Homo sapiens, UniProt O60885); assay: Inhibition of FAM-labeled ZBA248 binding to recombinant human N-terminal His6-tagged BRD4 bromodomain 2 (333 to 460 residues) expressed in Rosetta2 DE3 cells after 30 mins by Flourescence polarization assay; format: biochemical
[5] = target: Transcription initiation factor TFIID subunit 1 (Homo sapiens, UniProt P21675); assay: Binding affinity to human partial length TAF1 bromodomain 2 (D1521 to D1656 residues) expressed in bacterial expression system by BROMOscan assay
Protein polybromo-1 [6] = target: T2, Protein polybromo-1 (Homo sapiens, UniProt Q86U86); assay: Binding affinity to human partial length PBRM1 bromodomain 2 (S178 to E291 residues) expressed in bacterial expression system by BROMOscan assay
T2 sequence (Q86U86 whole entry, the tested form may be a part): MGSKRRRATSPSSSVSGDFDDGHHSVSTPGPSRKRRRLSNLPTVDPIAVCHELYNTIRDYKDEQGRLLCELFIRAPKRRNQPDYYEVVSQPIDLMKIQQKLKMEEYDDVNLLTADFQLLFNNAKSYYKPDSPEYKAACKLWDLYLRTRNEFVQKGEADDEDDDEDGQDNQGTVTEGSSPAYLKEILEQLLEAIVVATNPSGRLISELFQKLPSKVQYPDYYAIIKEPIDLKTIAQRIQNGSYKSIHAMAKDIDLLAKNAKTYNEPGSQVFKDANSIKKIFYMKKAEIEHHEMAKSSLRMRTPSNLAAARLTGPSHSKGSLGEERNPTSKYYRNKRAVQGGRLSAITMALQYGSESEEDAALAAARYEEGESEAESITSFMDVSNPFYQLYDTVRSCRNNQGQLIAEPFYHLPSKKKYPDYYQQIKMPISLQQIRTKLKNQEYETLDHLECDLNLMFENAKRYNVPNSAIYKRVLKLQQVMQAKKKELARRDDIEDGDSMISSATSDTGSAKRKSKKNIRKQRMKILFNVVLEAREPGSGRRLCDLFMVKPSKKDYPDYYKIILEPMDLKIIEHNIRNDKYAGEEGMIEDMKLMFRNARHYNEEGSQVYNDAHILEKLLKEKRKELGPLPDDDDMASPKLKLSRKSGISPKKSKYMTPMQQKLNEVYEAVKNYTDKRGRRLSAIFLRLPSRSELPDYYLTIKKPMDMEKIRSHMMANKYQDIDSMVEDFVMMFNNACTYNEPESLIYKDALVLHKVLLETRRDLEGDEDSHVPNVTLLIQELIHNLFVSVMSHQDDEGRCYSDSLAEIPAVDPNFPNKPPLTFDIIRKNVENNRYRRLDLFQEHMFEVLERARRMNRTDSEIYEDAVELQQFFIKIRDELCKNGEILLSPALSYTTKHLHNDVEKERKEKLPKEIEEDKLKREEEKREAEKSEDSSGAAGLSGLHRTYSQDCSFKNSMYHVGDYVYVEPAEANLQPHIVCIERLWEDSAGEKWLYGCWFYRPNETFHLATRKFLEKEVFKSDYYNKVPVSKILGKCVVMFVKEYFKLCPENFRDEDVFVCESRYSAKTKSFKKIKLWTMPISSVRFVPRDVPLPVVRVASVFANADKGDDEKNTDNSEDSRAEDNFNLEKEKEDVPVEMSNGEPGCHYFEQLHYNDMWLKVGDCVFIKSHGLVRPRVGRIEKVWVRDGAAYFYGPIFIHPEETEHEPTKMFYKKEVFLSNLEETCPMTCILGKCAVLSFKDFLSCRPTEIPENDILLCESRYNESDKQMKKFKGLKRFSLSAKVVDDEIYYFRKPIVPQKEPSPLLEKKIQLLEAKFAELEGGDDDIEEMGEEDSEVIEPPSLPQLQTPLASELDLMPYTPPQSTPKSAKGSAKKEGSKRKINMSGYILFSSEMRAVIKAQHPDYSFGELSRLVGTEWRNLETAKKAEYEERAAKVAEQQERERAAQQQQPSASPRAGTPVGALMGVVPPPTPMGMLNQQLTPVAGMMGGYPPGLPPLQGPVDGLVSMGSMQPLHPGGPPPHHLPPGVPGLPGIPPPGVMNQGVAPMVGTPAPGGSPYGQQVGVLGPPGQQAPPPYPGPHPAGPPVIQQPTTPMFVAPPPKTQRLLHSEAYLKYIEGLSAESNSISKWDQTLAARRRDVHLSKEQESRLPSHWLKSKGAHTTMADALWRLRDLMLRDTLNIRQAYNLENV

[7] = target: SWI/SNF-related matrix-associated actin-dependent regulator of chromatin subfamily A member 4 (Homo sapiens, UniProt P51532); assay: Binding affinity to human partial length SMARCA4 (A1448 to S1575 residues) expressed in bacterial expression system by BROMOscan assay
[8] = target: Histone acetyltransferase KAT2B (Homo sapiens, UniProt Q92831); assay: Binding affinity to human partial length PCAF (G715 to D831 residues) expressed in bacterial expression system by BROMOscan assay
Mus musculus [9] = assay: Toxicity in SCID mouse implanted with human MDA-MB-231 cells at 40 mg/kg, po qd measured 2 to 3 times weekly during treatment and weekly post dose; format: organism-based; settings: in vivo
In short: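 At ~100 mm3, mice were randomized to treatment or vehicle control. Tumors were measured by electronic calipers. Animals were checked daily for signs of toxicity and weighed 2–3 times weekly on treatment, then at least weekly afterwards.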

[10] = target: T1, Bromodomain-containing protein 4; assay: Binding affinity to recombinant human BRD4 bromodomain 1 (44 to 168 residues) by BROMOscan assay
[11] = target: Bromodomain-containing protein 2 (Homo sapiens, UniProt P25440); assay: Binding affinity to human partial length BRD2 bromodomain 1/2 isoform 1 (K71 to D455 residues) by BROMOscan assay
Mus musculus [12] = assay: Half life in SCID mouse at 5 mg/kg, iv by LC/MS method; format: ADME, organism-based; settings: in vivo
[13] = Half life in SCID mouse at 25 mg/kg, po by LC/MS method; format: ADME, organism-based; settings: in vivo
HCC1143 = assay: Cytotoxicity against human HCC1143 cells assessed as cell growth inhibition after 4 days by WST-8 assay; format: functional, cell-based; settings: HCC1143, 96 h
In short: (§2)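 Breast cancer cells were seeded at 3,000 cells/well, treated with serially diluted compound in medium and cultured for 4 days. Growth was read by WST-8 (10% v/v final, 1–3 h) at 450 nm. Readings were normalized to DMSO-treated cells, and IC50 was obtained by nonlinear regression.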

CREB-binding protein = CREB-binding protein (Homo sapiens, UniProt Q92793); assay: Binding affinity to human partial length CREBBP (R1081 to G1197 residues) expressed in bacterial expression system by BROMOscan assay
CREB-binding protein, sequence (Q92793 whole entry, the tested form may be a part): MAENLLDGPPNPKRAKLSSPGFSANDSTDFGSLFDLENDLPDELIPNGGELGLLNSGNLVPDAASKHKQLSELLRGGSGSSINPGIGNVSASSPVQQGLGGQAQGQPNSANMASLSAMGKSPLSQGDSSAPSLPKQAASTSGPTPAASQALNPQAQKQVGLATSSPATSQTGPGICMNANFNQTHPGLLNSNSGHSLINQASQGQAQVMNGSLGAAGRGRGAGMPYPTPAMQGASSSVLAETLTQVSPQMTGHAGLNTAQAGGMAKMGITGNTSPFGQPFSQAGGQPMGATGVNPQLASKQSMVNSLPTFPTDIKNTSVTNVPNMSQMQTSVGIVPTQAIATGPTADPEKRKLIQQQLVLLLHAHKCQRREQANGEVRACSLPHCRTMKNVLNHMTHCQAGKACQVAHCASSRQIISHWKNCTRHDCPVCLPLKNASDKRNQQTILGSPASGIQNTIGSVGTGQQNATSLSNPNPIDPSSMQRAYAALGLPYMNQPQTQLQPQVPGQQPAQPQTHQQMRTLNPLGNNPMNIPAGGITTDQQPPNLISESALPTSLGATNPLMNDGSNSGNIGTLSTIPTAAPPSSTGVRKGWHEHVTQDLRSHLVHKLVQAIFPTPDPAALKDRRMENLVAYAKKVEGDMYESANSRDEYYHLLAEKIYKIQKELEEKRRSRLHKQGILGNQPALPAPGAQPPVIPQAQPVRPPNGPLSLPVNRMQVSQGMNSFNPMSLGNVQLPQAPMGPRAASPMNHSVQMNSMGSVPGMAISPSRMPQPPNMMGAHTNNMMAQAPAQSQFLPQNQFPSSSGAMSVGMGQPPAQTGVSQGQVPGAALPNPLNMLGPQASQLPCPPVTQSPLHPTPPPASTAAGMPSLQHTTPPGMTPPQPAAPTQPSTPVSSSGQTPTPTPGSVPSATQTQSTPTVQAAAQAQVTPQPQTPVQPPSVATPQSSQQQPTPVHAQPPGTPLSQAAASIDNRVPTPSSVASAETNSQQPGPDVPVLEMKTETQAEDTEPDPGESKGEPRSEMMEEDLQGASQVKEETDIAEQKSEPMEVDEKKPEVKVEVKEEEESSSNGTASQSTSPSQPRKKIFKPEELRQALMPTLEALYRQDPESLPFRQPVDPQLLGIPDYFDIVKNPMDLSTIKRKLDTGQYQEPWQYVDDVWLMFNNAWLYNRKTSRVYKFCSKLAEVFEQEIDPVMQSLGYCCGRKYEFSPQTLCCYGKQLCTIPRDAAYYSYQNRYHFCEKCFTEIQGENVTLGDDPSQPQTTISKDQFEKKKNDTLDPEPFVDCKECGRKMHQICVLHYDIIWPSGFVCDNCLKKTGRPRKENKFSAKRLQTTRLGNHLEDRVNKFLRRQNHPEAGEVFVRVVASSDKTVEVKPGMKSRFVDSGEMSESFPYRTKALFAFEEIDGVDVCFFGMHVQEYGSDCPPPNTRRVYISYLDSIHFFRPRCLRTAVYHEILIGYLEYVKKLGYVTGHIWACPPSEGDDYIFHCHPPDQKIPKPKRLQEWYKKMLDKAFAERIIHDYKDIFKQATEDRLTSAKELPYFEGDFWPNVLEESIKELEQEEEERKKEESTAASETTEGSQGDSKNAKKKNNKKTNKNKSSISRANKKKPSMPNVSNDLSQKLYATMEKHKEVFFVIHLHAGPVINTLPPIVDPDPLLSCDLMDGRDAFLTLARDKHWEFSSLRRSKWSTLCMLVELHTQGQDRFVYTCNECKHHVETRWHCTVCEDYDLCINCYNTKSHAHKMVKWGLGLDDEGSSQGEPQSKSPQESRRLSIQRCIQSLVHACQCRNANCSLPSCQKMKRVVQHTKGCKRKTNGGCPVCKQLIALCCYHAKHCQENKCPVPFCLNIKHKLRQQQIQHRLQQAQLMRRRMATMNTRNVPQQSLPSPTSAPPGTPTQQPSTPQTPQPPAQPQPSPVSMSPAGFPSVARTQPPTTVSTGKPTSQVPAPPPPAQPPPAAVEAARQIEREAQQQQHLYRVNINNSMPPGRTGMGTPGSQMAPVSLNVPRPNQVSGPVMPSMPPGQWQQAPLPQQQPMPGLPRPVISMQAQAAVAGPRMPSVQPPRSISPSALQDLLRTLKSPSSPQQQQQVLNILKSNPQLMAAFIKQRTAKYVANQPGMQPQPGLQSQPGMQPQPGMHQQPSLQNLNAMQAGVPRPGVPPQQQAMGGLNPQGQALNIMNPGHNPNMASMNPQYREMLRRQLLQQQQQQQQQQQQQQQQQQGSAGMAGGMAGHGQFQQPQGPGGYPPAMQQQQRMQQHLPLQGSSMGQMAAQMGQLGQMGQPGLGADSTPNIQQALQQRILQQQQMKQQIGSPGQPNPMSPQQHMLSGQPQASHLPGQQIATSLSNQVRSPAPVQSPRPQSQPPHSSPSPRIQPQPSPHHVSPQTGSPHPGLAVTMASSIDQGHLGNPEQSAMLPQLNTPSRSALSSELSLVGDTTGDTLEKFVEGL

Mus musculus [14] = assay: Volume of distribution at steady state in SCID mouse at 5 mg/kg, iv by LC/MS method; format: ADME, organism-based; settings: in vivo
[15] = target: T1, Bromodomain-containing protein 4; assay: Inhibition of FAM-labeled ZBA248 binding to recombinant human N-terminal His6-tagged BRD4 bromodomain 1 (44 to 168 residues) expressed in Rosetta2 DE3 cells after 30 mins by Flourescence polarization assay; format: biochemical
[16] = Half life in Sprague-Dawley rat liver microsomes at 1 uM by LC/MS method; format: ADME, microsome
[17] = target: SWI/SNF-related matrix-associated actin-dependent regulator of chromatin subfamily A member 2 (Homo sapiens, UniProt P51531); assay: Binding affinity to human partial length SMARCA2 (S1377 to Q1486 residues) expressed in bacterial expression system by BROMOscan assay
[18] = Half life in Sprague-Dawley rat at 25 mg/kg, po by LC/MS method; format: ADME, organism-based; settings: in vivo
In short: (§3)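 Sprague Dawley rats were dosed iv at 5 mg/kg or orally at 25 mg/kg, with compound dissolved in 20% (v/v) PCP/70% (v/v) PBS vehicle. Blood was drawn by catheter at 0, 5, 15, 30 min and 1, 2, 4, 6, 8, 24 h and spun to plasma, which was stored at −80 °C. Plasma drug was quantified by a validated LC–MS/MS method, and parameters were derived noncompartmentally.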

[19] = target: Bromodomain-containing protein 1 (Homo sapiens, UniProt O95696); assay: Binding affinity to human partial length BRD1 (E556 to A688 residues) expressed in bacterial expression system by BROMOscan assay
[20] = target: Histone acetyltransferase KAT2A (Homo sapiens, UniProt Q92830); assay: Binding affinity to human partial length GCN5L2 (E726 to K837 residues) expressed in bacterial expression system by BROMOscan assay
Histone acetyltransferase KAT2A, sequence (Q92830 whole entry, the tested form may be a part): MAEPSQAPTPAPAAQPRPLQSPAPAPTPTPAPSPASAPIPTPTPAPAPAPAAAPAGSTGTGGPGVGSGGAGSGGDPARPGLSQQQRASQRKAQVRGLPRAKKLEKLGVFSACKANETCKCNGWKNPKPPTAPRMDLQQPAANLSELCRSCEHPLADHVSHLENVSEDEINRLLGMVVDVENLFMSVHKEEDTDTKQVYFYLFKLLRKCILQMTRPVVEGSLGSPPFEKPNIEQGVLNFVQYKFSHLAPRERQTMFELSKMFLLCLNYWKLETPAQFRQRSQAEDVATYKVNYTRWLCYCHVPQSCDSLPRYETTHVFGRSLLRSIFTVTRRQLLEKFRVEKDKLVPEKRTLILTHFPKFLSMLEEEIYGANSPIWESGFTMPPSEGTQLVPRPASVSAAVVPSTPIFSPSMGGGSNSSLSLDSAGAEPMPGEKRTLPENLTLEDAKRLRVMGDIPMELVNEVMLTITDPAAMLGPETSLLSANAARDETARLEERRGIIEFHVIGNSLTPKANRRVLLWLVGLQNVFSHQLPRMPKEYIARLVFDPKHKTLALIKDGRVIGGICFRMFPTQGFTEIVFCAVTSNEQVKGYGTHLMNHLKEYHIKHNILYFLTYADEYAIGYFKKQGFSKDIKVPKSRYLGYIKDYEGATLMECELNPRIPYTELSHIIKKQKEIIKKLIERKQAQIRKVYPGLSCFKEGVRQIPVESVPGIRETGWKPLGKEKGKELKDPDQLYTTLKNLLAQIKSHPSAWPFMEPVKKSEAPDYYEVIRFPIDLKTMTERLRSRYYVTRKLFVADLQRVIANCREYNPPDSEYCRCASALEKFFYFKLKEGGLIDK

[21] = Oral bioavailability in SCID mouse at 25 mg/kg by LC/MS method; format: ADME, organism-based; settings: in vivo
[22] = target: Bromodomain and WD repeat-containing protein 1 (Homo sapiens, UniProt Q9NSI6); assay: Binding affinity to human partial length WDR9 bromodomain 2 (A1310 to E1430 residues) expressed in bacterial expression system by BROMOscan assay
[23] = Cmax in Sprague-Dawley rat at 25 mg/kg, po by LC/MS method; format: ADME, organism-based; design: dose 25 mg/kg, route oral; settings: in vivo; in short: as §3
[24] = Half life in CD1 mouse liver microsomes at 1 uM by LC/MS method; format: ADME, microsome
HBL-100 = assay: Cytotoxicity against human HBL100 cells assessed as cell growth inhibition after 4 days by WST-8 assay; format: functional, cell-based; settings: HBL-100, 96 h; in short: as §2
[25] = Oral bioavailability in Sprague-Dawley rat at 25 mg/kg by LC/MS method; format: ADME, organism-based; settings: in vivo
[26] = target: Bromodomain-containing protein 3 (Homo sapiens, UniProt Q15059); assay: Binding affinity to human partial length BRD3 bromodomain 2 (G306 to P416 residues) expressed in bacterial expression system by BROMOscan assay
[27] = Volume of distribution at steady state in Sprague-Dawley rat at 5 mg/kg, iv by LC/MS method; format: ADME, organism-based; settings: in vivo, read-out: Vdss
Protein polybromo-1 [28] = target: T2, Protein polybromo-1; assay: Binding affinity to human partial length PBRM1 bromodomain 5 (S645 to D766 residues) expressed in bacterial expression system by BROMOscan assay

AUC(0-t) [1]: 3690 ng·h/mL
AUC(0-t) [2]: 9140 ng·h/mL
Kd (Peregrin): > 4000 nM
t1/2 [3]: > 1 h
IC50 [4]: 7.2 nM
Ki [4]: 1.4 nM
Kd [5]: > 4000 nM
Kd (Protein polybromo-1 [6]): > 4000 nM
Kd [7]: > 4000 nM
Kd [8]: > 4000 nM
Kd [10]: 8.4 nM
Kd [11]: 1.1 nM
t1/2 (Mus musculus [12]): 0.5 h
half-life [13]: 1.6 h
Kd (CREB-binding protein): 520 nM
Vdss (Mus musculus [14]): 2.75 L/kg
IC50 [15]: 28.2 nM
Ki [15]: 8.2 nM
t1/2 [16]: > 1 h
Kd [17]: > 4000 nM
half-life [18]: 2.9 h
Kd [19]: > 4000 nM
Kd [20]: > 4000 nM
bioavailability [21]: 50%
Kd [22]: > 4000 nM
Cmax [23]: 7330 ng/mL
t1/2 [24]: > 1 h
bioavailability [25]: 93%
Kd [26]: 0.69 nM
Vd [27]: 2 L/kg
Kd (Protein polybromo-1 [28]): > 4000 nM
SMILES: COc1cc2c(cc1-c1c(C)noc1C)[nH]c1nc(C)nc(-c3ccnc4ccccc34)c12
Activity (Mus musculus [9]): Non-Toxic
IC50 (HCC1143): > 2000 nM
IC50 (HBL-100): > 2000 nM
